Laboratory results from ChEMBL document CHEMBL5715960, “Epigenetic Co-Deregulation of EZH2/TET1 is a Senescence-Countering, Actionable Vulnerability in Triple-Negative Breast Cancer” (Theranostics, 2019).
Active and inactive are the calls of the source. No cut-off for these calls is given here.

Key:
MDA-MB-436 [1] = test: Antiproliferative activity against human MDA-MB-436 cells assessed as increase in global H3K9me3 expression level by immunoblot analysis; assay type: functional, cell-based
In short: (§1)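 Cells exposed to GSK343 at 2 µM (standard level unless stated otherwise), lysed and immunoblotted; α-tubulin and total H3 as loading controls.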

MCF7 [2] = test: Antiproliferative activity against human MCF7 cells assessed as increase in global H3K9me3 expression level by immunoblot analysis; assay type: toxicity, cell-based; in short: as §1
MDA-MB-436 [3] = test: Antiproliferative activity in human MDA-MB-436 cells assessed as increase in C12FDG based fluorescent SA-beta-gal positive cells at 2 uM in presence of adriamycin by FACS analysis; assay type: functional, cell-based
In short: (§2)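 Cells given 0.005 µg/ml adriamycin with or without 2 µM GSK343, or DMSO; SA-β-gal activity detected with C12FDG fluorescent substrate by flow cytometry, reported as percent positive cells. Mean ± SD.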

MDA-MB-231 [4] = test: Effect on […] in human MDA-MB-231 cells assessed as repression in TET1 promoter EZH2 by ChiP-qPCR analysis; assay type: functional, cell-based
In short: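 Cells treated with GSK343 or DMSO; chromatin immunoprecipitated with anti-EZH2 or anti-H3K27me3 antibody and quantified by qPCR with primers for the TET1 promoter; input as internal control, IgG as negative control.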

MDA-MB-231 [5] = test: Antiproliferative activity in human MDA-MB-231 cells assessed as increase in C12FDG based fluorescent SA-beta-gal positive cells at 2 uM in presence of adriamycin by FACS analysis; assay type: functional, cell-based; in short: as §2
MDA-MB-436 [6] = test: Effect on human MDA-MB-436 cells expressing shTET1 assessed as reduction in PCNA by immunoblot analysis; assay type: functional, cell-based
MDA-MB-231 [7] = test: […] in human MDA-MB-231 cells xenografted in Crl:NU-Foxn1-nu/nu mouse […] administered at 5 mg/kg, ip in presence of adriamycin treated for 21 days by SA-beta-gal staining analysis; assay type: functional, organism-based; settings: time 21.0 day
In short: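 SA-β-gal staining of xenograft tumors. Twice-weekly intraperitoneal GSK343 5 mg/kg, adriamycin 1 mg/kg, the combination, or DMSO, started at a tumor volume of about 50 mm3 and continued for 21 days.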

MDA-MB-436 [8] = test: Induction of apoptosis in human MDA-MB-436 cells assessed as decrease in accumulation of cells at S phase in presence of adriamycin by BrdU/PI-based cell cycle analysis; assay type: functional
In short: (§3)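 Cell cycle by BrdU/PI staining and flow cytometry, giving G1, S and G2 fractions. Cells received 0.005 µg/ml adriamycin with or without 2 µM GSK343, or DMSO. Mean ± SD.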

MDA-MB-436 [9] = test: Antiproliferative activity in human MDA-MB-436 cells assessed as increase in SA-beta-gal positive cells at 2 uM for 5 days by SA-beta-gal staining analysis; assay type: functional, cell-based; settings: time 5.0 day
In short: (§4)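 GSK343 2 µM or DMSO for 5 days, then chromogenic SA-β-gal staining and counting of positive cells. Triplicate; mean ± SD.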

MCF7 [10] = test: Antiproliferative activity in human MCF7 cells assessed as increase in SA-beta-gal positive cells at 2 uM for 5 days by SA-beta-gal staining analysis; assay type: toxicity, cell-based; settings: mcf7, 120 h, time 5 day; in short: as §4
MDA-MB-231 [11] = test: Effect on human MDA-MB-231 cells expressing shTET1 assessed as reduction in PCNA by immunoblot analysis; assay type: functional, cell-based
MDA-MB-231 [12] = test: Upregulation of TP53 gene in human MDA-MB-231 cells at 2 uM by qRT-PCR analysis; assay type: functional, cell-based
In short: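 Relative transcript levels measured by qRT-PCR in cells treated with 2 µM inhibitor, normalised to DMSO-treated control cells. Triplicate experiments unless stated otherwise; mean ± SD reported; unpaired two-tailed Student's t-test at p < 0.05.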

MDA-MB-453 = test: Antiproliferative activity against human MDA-MB-453 cells at 0.5 to 2 uM for 2 days by Guava viacount assay; assay type: functional, cell-based; settings: dose 0.5-2 µM, time 2.0 day
In short: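 Cells plated at 2 × 10^4 (24-well) or 1 × 10^5 (12-well), exposed to a range of GSK343 concentrations for 2 days against DMSO solvent control; cell number and viability read by Guava ViaCount flow cytometry, relative to DMSO. Triplicate; mean ± SD.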

MDA-MB-436 [13] = test: Effect on […] in human MDA-MB-436 cells assessed as repression in TET1 promoter H3K27me3 by ChiP-qPCR analysis; assay type: functional, cell-based
In short: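 ChIP-qPCR on MDA-MB-231 and MDA-MB-436 cells exposed to GSK343 or DMSO. Chromatin pulled down with anti-H3K27me3 antibody and amplified with primers specific for the TET1 promoter. Input (no immunoprecipitation) serves as internal control and anti-IgG as negative control. Mean ± SD, triplicate unless stated.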

MDA-MB-231 [14] = test: Effect on human MDA-MB-231 cells assessed as apoptotic phenotype by measuring increase in BIM expression level at 2 uM in presence of adriamycin by immunoblot analysis; assay type: functional, cell-based
In short: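 Immunoblot of cell lysates after 0.05 µg/ml adriamycin alone, with 2 µM GSK343, or DMSO. α-Tubulin and total H3 used as loading controls.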

MDA-MB-231 [15] = test: In vivo activation of TET1 in Crl:NU-Foxn1-nu/nu mouse xenografted with human MDA-MB-231 cells at 5 mg/kg, ip in presence of adriamycin treated for 21 days; assay type: functional, organism-based; settings: time 21.0 day
MDA-MB-436 [16] = test: Induction of apoptosis in human MDA-MB-436 cells assessed as increase in accumulation of cells at G1 phase in presence of adriamycin by BrdU/PI-based cell cycle analysis; assay type: functional; in short: as §3
MDA-MB-436 [17] = test: Antiproliferative activity in human MDA-MB-436 cells expressing shTET1 assessed as increase in SA-beta-gal positive cells by SA-beta-gal staining analysis (reference value: 8.2+/-2.4%); assay type: functional
MDA-MB-436 [18] = test: Effect on human MDA-MB-436 cells assessed as increase in global 5hmc level by dot analysis; assay type: functional, cell-based
In short: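 Global 5hmC measured by dot blot on genomic DNA from cells given GSK343 or carrying EZH2 knock-down, with DMSO or scrambled shRNA as controls. DNA denatured in 0.1 M NaOH at 99 °C for 5 min, then neutralized with ammonium sulfate pH 7.0. 5 µg spotted, UV-crosslinked, probed with anti-5hmC for 1 h at room temperature, ECL detection, dot intensity quantified. Mean ± SD.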

MDA-MB-231 [19] = test: Induction of apoptosis in human MDA-MB-231 cells xenografted in Crl:NU-Foxn1-nu/nu mouse assessed as apoptotic cells in tumor administered at 5 mg/kg, ip in presence of adriamycin treated for 21 days by TUNEL staining analysis; assay type: functional, organism-based; settings: time 21.0 day
In short: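 TUNEL staining of xenograft tumor sections. Dosing started when tumors reached about 50 mm3: twice-weekly intraperitoneal GSK343 5 mg/kg, adriamycin 1 mg/kg, the combination, or DMSO solvent control, for 21 days.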

MDA-MB-436 [20] = test: In vivo activation of TET1 in Crl:NU-Foxn1-nu/nu mouse xenografted with human MDA-MB-436 cells at 5 mg/kg, ip in presence of adriamycin treated for 21 days; assay type: functional, organism-based; settings: time 21.0 day
BT-474 = test: Induction of cell cycle arrest in human BT-474 cells assessed as accumulation of cells at G1 phase measured at 2 uM by BrdU/PI staining based flow cytometric analysis (reference value: 60.8%); assay type: functional

CCCc1cc(C)[nH]c(=O)c1CNC(=O)c1cc(-c2ccnc(N3CCN(C)CC3)c2)cc2c1cnn2C(C)C
Activity (MDA-MB-436 [1]): Active | Activity (MCF7 [2]): Non-Toxic | Activity (MDA-MB-436 [3]): Active | Activity (MDA-MB-231 [4]): Active | Activity (MDA-MB-231 [5]): Active | Activity (MDA-MB-436 [6]): inactive | Activity (MDA-MB-231 [7]): Active | Activity (MDA-MB-436 [8]): Active | Activity (MDA-MB-436 [9]): Active | Activity (MCF7 [10]): Non-Toxic | Activity (MDA-MB-231 [11]): inactive | Activity (MDA-MB-231 [12]): Active | Activity (MDA-MB-453): Active | Activity (MDA-MB-436 [13]): Active | Activity (MDA-MB-231 [14]): Active | Activity (MDA-MB-231 [15]): Active | Activity (MDA-MB-436 [16]): Active | Activity (MDA-MB-436 [17]): 20.3% | Activity (MDA-MB-436 [18]): Active | Activity (MDA-MB-231 [19]): Active | Activity (MDA-MB-436 [20]): Active | Activity (BT-474): 56.8%
